Laboratory results reported in ChEMBL document CHEMBL4251619, “A new family of densely functionalized fused-benzoquinones as potent human protein kinase CK2 inhibitors” (Eur J Med Chem, 2018).
The source made the active and inactive calls. No cut-off for these calls is given here.

Assays:
[1] = molecular target: T1, Casein kinase II alpha/beta (Homo sapiens, UniProt P68400); experiment: Inhibition of human CK2-alpha/beta expressed in Escherichia coli BL21(DE3) using RRRDDDSDDD peptide as substrate after 15 mins by capillary electrophoresis method
MCF7 [2] = experiment: Cytotoxicity against human MCF7 cells assessed as inhibition of cell viability at 10 uM after 48 hrs by MTT assay; format: functional, cell-based
Outline: (§1)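 MCF-7 cells grown in RPMI 1640 with GlutaMax and 10% FCS. Seeded at 1 x 10^5 cells/well and left overnight, then given fresh medium with inhibitor at 10 or 100 µM; 1% DMSO as control. After 48 h at 37 °C, 5% CO₂, MTT was added (0.5 mg/mL final) for 2 h. Formazan dissolved in DMSO and read at 570 nm against 630 nm reference. Triplicates, three independent experiments, mean ± SD.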

Casein kinase 2 = Casein kinase 2 (Homo sapiens, UniProt P67870+P68400+P19784+Q8NEV1); experiment: Inhibition of CK2 (unknown origin); format: protein assay
MCF7 [3] = experiment: Cytotoxicity against human MCF7 cells assessed as inhibition of cell viability at 100 uM after 48 hrs by MTT assay relative to control; format: functional; details: MCF7, 48 h; outline: as §1
[4] = molecular target: T1, Casein kinase II alpha/beta; experiment: ATP-competitive inhibition of human CK2-alpha/beta expressed in Escherichia coli BL21(DE3) using RRRDDDSDDD peptide as substrate after 15 mins in presence of varying levels of ATP by capillary electrophoresis method

Row | SMILES | IC50 [1] [nM] | inhibition (MCF7 [2]) | IC50 (Casein kinase 2) [nM] | inhibition at 100 µM (MCF7 [3]) [%] | Ki [4] [nM]
1 | CCCCCCCCCCCC1=C(O)C(=O)C2=C(OC(N)=C(C#N)C2c2ccncc2)C1=O (stereo unspecified) | 1440 |  |  |  | 
2 | CCCCCCCCCCCC1=C(O)C(=O)C2=C(OC(N)=C(C#N)C2c2ccco2)C1=O (stereo unspecified) | 720 |  |  |  | 
3 | CCCCCCCCCCCC1=C(O)C(=O)C2=C(OC(N)=C(C#N)C2CCCCCC)C1=O (stereo unspecified) | 3710 |  |  |  | 
4 | CCCCCCCCCCCC1=C(O)C(=O)C2=C(OC(N)=C(C#N)C2c2ccc(Cl)cc2)C1=O (stereo unspecified) | 900 | inactive | < 1000 |  | 
5 | CCCCCCCCCCCC1=C(O)C(=O)C2=C(OC(N)=C(C#N)C2c2ccc([N+](=O)[O-])cc2)C1=O (stereo unspecified) | 220 | inactive |  | 90 | 
6 | CCCCCCCCCCCC1=C(O)C(=O)C2=C(OC(N)=C(C#N)C2c2ccc(OC)cc2)C1=O (stereo unspecified) | 840 | inactive |  | 55 | 
7 | CCCCCCCCCCCC1=C(O)C(=O)C2=C(OC(N)=C(C#N)C2c2cccc(F)c2)C1=O (stereo unspecified) | 996 | inactive |  | 60 | 
8 | CCCCCCCCCCCC1=C(O)C(=O)C2=C(OC(N)=C(C#N)C2c2ccc(C(=O)O)cc2)C1=O (stereo unspecified) | 1360 |  |  |  | 
9 | CCCCCCCCCCCC1=C(O)C(=O)C2=C(OC(N)=C(C#N)C2c2ccccc2)C1=O (stereo unspecified) | 570 | inactive |  | 50 | 390
10 | CCCCCCCCC1=C(O)C(=O)C2=C(OC(N)=C(C#N)C2c2ccc([N+](=O)[O-])cc2)C1=O (stereo unspecified) | 1990 |  |  |  | 
11 | CCCCCCCCCCCC1=C(O)C(=O)C2=C(OC(N)=C(C#N)C2c2ccc3c(c2)OCO3)C1=O (stereo unspecified) | 1940 |  |  |  | 
12 | CCCCCCCCCCCC1=C(O)C(=O)C2=C(OC(N)=C(C#N)C2c2cccnc2)C1=O (stereo unspecified) | 1380 |  |  |  | 
13 | CCCCCCCCCCCC1=C(O)C(=O)C2=C(OC(N)=C(C#N)C2c2cccc([N+](=O)[O-])c2)C1=O (stereo unspecified) | 890 | inactive |  | 65 | 
